We go through twelve molecules from publication PMC3769431 (Structure (London, England : 1993), 2013).

By Kd is commonly meant the free concentration of one partner at which half of the binding sites on the other are occupied at equilibrium, for simple one-to-one binding.

For data set [1], the target named is p38α (unphosphorylated) (UniProt Q16539). Briefly: ITC. In general terms: ITC needs no label: the signal is the heat of the interaction.
Data set [2] concerns the target T1, p38α (Homo sapiens, UniProt Q16539). Kind of data set: Small angle X-ray scattering, resting-state complex with unphosphorylated p38α. The conditions noted are these: SAXS, GNOM. The procedure, abridged:
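Unphosphorylated p38α was mixed 1:1 with PTPSL 331–655 or STEP 214–539 for 30 min on ice, then SEC-purified in 50 mM HEPES pH 6.8, 150 mM NaCl, 5 mM DTT. Samples were 0.4–4.0 mg/ml (PTPSL) or 1.0–4.0 mg/ml (STEP), filtered, flowed through a 1 mm capillary and exposed 30 s or 180 s at a synchrotron beamline. Dmax came from the P(r) function.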

Data set [3] addresses T1, p38α. The conditions noted are these: 2011, cited from earlier work; for dephosphorylation of p38α (in words): in vitro phosphatase assays, ref Zhang et al.
Data set [4] concerns the target T1, p38α. Briefly: NMR chemical shift perturbation, 2D [1H,15N] TROSY of [2H,15N]-p38α. Format: binding. The settings on record: for number of p38α peaks with CSPs on complex formation / number of p38α peaks with line-widths broadened beyond detection / number of perturbed p38α peaks in fast exchange: free vs bound p38α, SEC-purified 1:1 complex, NMR buffer pH 6.8; for number of p38α peaks with CSPs on complex formation / number of p38α peaks with line-widths broadened beyond detection / number of perturbed p38α peaks in fast exchange / interaction with p38α by NMR (in words): 298 K; for interaction with p38α by NMR (in words): 2D [1H,15N] TROSY, 800 MHz, 50 mM HEPES pH 6.8, 150 mM NaCl, 5 mM dithiothreitol.

In data set [5] the target is T1, p38α. Kind of data set: Isothermal titration calorimetry. It is filed as binding.
The target in data set [6] is p38α (unphosphorylated) (UniProt Q16539 1-360). Kind of data set: ITC.
Where [7] appears, read: ITC, 25 °C, 10 mM Tris pH 7.5, 150 mM NaCl, 0.1 mM EDTA, 0.5 mM TCEP.

T1 sequence (Q16539 whole entry): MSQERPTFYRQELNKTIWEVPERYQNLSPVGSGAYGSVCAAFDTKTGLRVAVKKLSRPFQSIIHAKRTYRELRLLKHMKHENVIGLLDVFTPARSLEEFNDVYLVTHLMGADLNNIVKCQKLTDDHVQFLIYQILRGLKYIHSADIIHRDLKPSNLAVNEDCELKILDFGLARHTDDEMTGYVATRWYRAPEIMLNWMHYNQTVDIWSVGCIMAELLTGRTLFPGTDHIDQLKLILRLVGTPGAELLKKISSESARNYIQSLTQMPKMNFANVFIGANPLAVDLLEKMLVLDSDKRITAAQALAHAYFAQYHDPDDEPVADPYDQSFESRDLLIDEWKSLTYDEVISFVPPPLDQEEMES
Sequence of p38α (unphosphorylated) (UniProt Q16539) (Q16539 whole entry): as above
Sequence of p38α (unphosphorylated) (UniProt Q16539 1-360) (Q16539 whole entry): as above

Regarding “STEP (residues 214–539) (domain or fragment)”, in the data set with p38α (unphosphorylated) [1], the Kd amounted to 577 nM and the dH was -28.8 kcal/mol.
Regarding STEP_(M285A/I307A) (domain or fragment), in the data set with p38α (unphosphorylated) [1], the Kd came out at 592 nM and the dH is -27.6 kcal/mol.
In the data set with p38α (unphosphorylated) [1], STEP_(F274A/F281A) (domain or fragment) showed a Kd of 1070 nM and a dH of -24.2 kcal/mol.
Take “p38:PTPRR: 1:1 complex of unphosphorylated p38α with PTPSL 331–655”: in the data set with p38α [2], the “Dmax (P(r) function calculation)” value is recorded as 105 Å and the “Rg (P(r) function calculation)” value was 34.1 Å.
Turning to PSChimera (from UniProt Q15256 332-373), in the data set with p38α (unphosphorylated) [1], the Kd came out at 309 nM and the dH is -27.2 kcal/mol.

B1: STEP: STEP (residues 214–539) (protein, UniProt P54829 214-539, looked up, fragment)
chain: TPVFDCVMDIKPEADPTSLTVKSMGLQERRGSNVSLTLDMCTPGCNEEGFGYLMSPREESAREYLLSASRVLQAEELHEKALDPFLLQAEFFEIPMNFVDPKEYDIPGLVRKNRYKTILPNPHSRVCLTSPDPDDPLSSYINANYIRGYGGEEKVYIATQGPIVSTVADFWRMVWQEHTPIIVMITNIEEMNEKCTEYWPEEQVAYDGVEITVQKVIHTEDYRLRLISLKSGTEERGLKHYWFTSWPDQKTPDRAPPLLHLVREVEEAAQQEGPHCAPIIVHCSAGIGRTGCFIATSICCQQLRQEGVVDILKTTCQLRQDRGGMI
In the case of B1, the “kcat for dephosphorylation of p38α, fold lower than for PTPSL or HePTP” value with p38α [3] (compared with PTPSL or HePTP, ref Balasu et al., 2009, Zhang et al.) was ~ 20 fold. The “dephosphorylation of p38α (in words)” value in the data set with p38α [3] was “significantly less efficient than PTPSL and HePTP at dephosphorylating p38α”. Moreover, the “additional or larger CSPs (residues) than with the corresponding KIM peptide” value in the data set with p38α [4] (comparison with p38α:STEPKIM or p38α:PTPSLKIM spectra) is “three”. Moreover, in the data set with p38α [4], the “number of p38α peaks with CSPs on complex formation” value is 58 peaks, the “number of p38α peaks with line-widths broadened beyond detection” value is 18 peaks and the “number of perturbed p38α peaks in fast exchange” value was found to be 40 peaks. Moreover, in the data set with p38α [5] (setting [7]), the dissociation constant (Kd) stood at 577 ± 71 nM, the TΔS was -20.3 ± 2.0 kcal/mol, the ΔG was -8.5 ± 0.1 kcal/mol and the ΔH was -28.8 ± 2.0 kcal/mol. In addition, the “times tighter binding to p38α than STEPKIM” value with p38α [5] (ITC, relative to STEPKIM) is listed as ~ 6 times.

B2: STEPCAT: STEPCAT (residues 244–539), catalytic domain (protein, UniProt P54829 244-539, looked up, fragment)
chain: GSNVSLTLDMCTPGCNEEGFGYLMSPREESAREYLLSASRVLQAEELHEKALDPFLLQAEFFEIPMNFVDPKEYDIPGLVRKNRYKTILPNPHSRVCLTSPDPDDPLSSYINANYIRGYGGEEKVYIATQGPIVSTVADFWRMVWQEHTPIIVMITNIEEMNEKCTEYWPEEQVAYDGVEITVQKVIHTEDYRLRLISLKSGTEERGLKHYWFTSWPDQKTPDRAPPLLHLVREVEEAAQQEGPHCAPIIVHCSAGIGRTGCFIATSICCQQLRQEGVVDILKTTCQLRQDRGGMI
modifications: catalytic domain
As to B2, the “interaction with p38α by NMR (in words)” value with p38α [4] is on record as “non-specific interactions throughout the p38α surface”.

B3: HePTP: KIM-PTP HePTP (PTPN7, LC-PTP) (protein, UniProt P35236 1-360, looked up)
Tyrosine-protein phosphatase …: MVQAHGGRSRAQPLTLSLGAAMTQPPPEKTPAKKHVRLQERRGSNVALMLDVRSLGAVEPICSVNTPREVTLHFLRTAGHPLTRWALQRQPPSPKQLEEEFLKIPSNFVSPEDLDIPGHASKDRYKTILPNPQSRVCLGRAQSQEDGDYINANYIRGYDGKEKVYIATQGPMPNTVSDFWEMVWQEEVSLIVMLTQLREGKEKCVHYWPTEEETYGPFQIRIQDMKECPEYTVRQLTIQYQEERRSVKHILFSAWPDHQTPESAGPLLRLVAEVEESPETAAHPGPIVVHCSAGIGRTGCFIATRIGCQQLKARGEVDILGIVCQLRLDRGGMIQTAEQYQFLHHTLALYAGQLPEEPSP
In the case of B3, the “dephosphorylation of p38α (in words)” value with p38α [3] was “can both readily dephosphorylate p38α”.

B4: STEP_(F281A/I307A) (domain or fragment)
chain: GLQERRGSNVSLTLDMCTPGCNEEGFGYLMSPREESAREYLLSASRVLQAEELHEKALDPFLLQAEFAEIPMNFVDPKEYDIPGLVRKNRYKTALPNPHSRVCLTSPDPDDPLSSYINANYIRGYGGEEKVYIATQGPIVSTVADFWRMVWQEHTPIIVMITNIEEMNEKCTEYWPEEQVAYDGVEITVQKVIHTEDYRLRLISLKSGTEERGLKHYWFTSWPDQKTPDRAPPLLHLVREVEEAAQQEGPHCAPIIVHCSAGIGRTGCFIATSICCQQLRQEGVVDILKTTCQLRQDRGGMIQTCEQYQFVHHVMSLYEKQLSHQS
On to B4, for which, in the data set with p38α (unphosphorylated) [6], binding was put at a Kd of 1060 ± 36 nM and the dH is -34.3 ± 1.1 kcal/mol.

B5: PTPSL (residues 332–655) (domain or fragment, UniProt Q15256 332-655, looked up)
chain: GLQERRGSNVSLTLDMSSLGNIEPFVSIPTPREKVAMEYLQSASRILTRSQLRDVVASSHLLQSEFMEIPMNFVDPKEIDIPRHGTKNRYKTILPNPLSRVCLRPKNVTDSLSTYINANYIRGYSGKEKAFIATQGPMINTVDDFWQMVWQEDSPVIVMITKLKEKNEKCVLYWPEKRGIYGKVEVLVISVNECDNYTIRNLVLKQGSHTQHVKHYWYTSWPDHKTPDSAQPLLQLMLDVEEDRLASQGRGPVVVHCSAGIGRTGCFIATSIGCQQLKEEGVVDALSIVCQLRMDRGGMVQTSEQYEFVHHALCLYESRLSAET
B5: in the data set with p38α (unphosphorylated) [6], the Kd came out at 382 ± 65 nM and the dH was -30.2 ± 1.5 kcal/mol. Moreover, in the data set with p38α [3], the “dephosphorylation of p38α (in words)” value is “the most efficient p38α phosphatase of all tested”. Moreover, in the data set with p38α [4], the “number of p38α peaks with CSPs on complex formation” value is 41 peaks, the “number of p38α peaks with line-widths broadened beyond detection” value came out at 5 peaks and the “number of perturbed p38α peaks in fast exchange” value is reported as 36 peaks. Also, in the data set with p38α [5] (ITC), the “relative binding affinity for p38α (in words)” value was “the highest affinity interaction with p38α among the KIM-PTPs”. Besides, in the data set with p38α [5] (setting [7]), the TΔS was -21.4 ± 1.4 kcal/mol and the ΔG was -8.8 ± 0.1 kcal/mol. In the data set with p38α [5] (ITC, relative to PTPSLKIM), the “times tighter binding to p38α than PTPSLKIM” value is ~ 7 times. In the data set with p38α [5] (relative to HePTP), the “times tighter binding to p38α than HePTP” value was approximately 6 times.

B6: PTPSLCAT: PTPSLCAT (residues 361–655), catalytic domain (protein)
chain: TPREKVAMEYLQSASRILTRSQLRDVVASSHLLQSEFMEIPMNFVDPKEIDIPRHGTKNRYKTILPNPLSRVCLRPKNVTDSLSTYINANYIRGYSGKEKAFIATQGPMINTVDDFWQMVWQEDSPVIVMITKLKEKNEKCVLYWPEKRGIYGKVEVLVISVNECDNYTIRNLVLKQGSHTQHVKHYWYTSWPDHKTPDSAQPLLQLMLDVEEDRLASQGRGPVVVHCSAGIGRTGCFIATSIGCQQLKEEGVVDALSIVCQLRMDRGGMVQTSEQYEFVHHALCLYESRLSAET
B6: the “interaction with p38α by NMR (in words)” value with p38α [4] was “no interactions between p38α and isolated PTPSLCAT were detected”.

B7: PTPSL_(KIMKIS) (residues 332–373) (peptide, UniProt Q15256 332-373, looked up)
chain: GLQERRGSNVSLTLDMSSLGNIEPFVSIPTPREKVAMEYLQS
Regarding B7, in the data set with p38α (unphosphorylated) [6], binding was characterised by a dissociation constant (Kd) of 1530 ± 23 nM and the dH is -38.8 ± 6.1 kcal/mol.
